Reference: ChEMBL document CHEMBL3351518, “Synthesis and antibacterial activity of catecholate-ciprofloxacin conjugates” (Bioorg Med Chem, 2014)
Converted amounts (≈) assume the structure as drawn.

Columns and labels:
Pseudomonas aeruginosa [1] = assay: Antimicrobial activity against ciprofloxacin-sensitive Pseudomonas aeruginosa DSM 1117 grown under succinate minimum medium in presence of 1 uM FeCl3 by broth microdilution method; type: functional
In short: (§1)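 Overnight cultures at 35 °C in Tryptic Soy Broth were streaked on Tryptic Soy Agar, and inocula were prepared per CLSI. Broth microdilution used two-fold serial dilutions of 0.0625–128 µg/mL from DMSO stocks made with gentle heating (40 °C) and 10 min sonication. Ciprofloxacin served as control in each series. MIC was the highest dilution with clear wells. Media: cation-adjusted Mueller–Hinton, pH 7.3; succinate minimum medium, pH 7.0, without or with 1 µM FeCl3 added.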

Pseudomonas aeruginosa [2] = assay: Antimicrobial activity against ciprofloxacin-resistant Pseudomonas aeruginosa AM 85 grown under succinate minimum medium by broth microdilution method; type: functional
In short: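 AM 85 is a clinical isolate with efflux-mediated ciprofloxacin resistance. Overnight growth at 35 °C in Tryptic Soy Broth, then Tryptic Soy Agar plates. CLSI broth microdilution in iron-deprived succinate minimum medium, pH 7.0, with no iron added. Two-fold dilutions (0.0625–128) from a DMSO stock made with 40 °C warming and 10 min sonication. MIC read as the highest dilution with clear wells.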

[3] = Toxicity in human RBC assessed as induction of hemolysis up to 384 ug/ml after 1 hr relative to saponin; type: cell-based, Erythrocyte; conditions: red blood cells (RBC), read-out: Activity
In short: (§2)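 Human red blood cells were washed three times in TRIS buffer (10 mmol/l TRIS, 150 mmol/l NaCl, pH 7.4) and suspended at 0.5% (v/v). 15 µL of test or control solution was added to 235 µL suspension, in triplicate, with 1% saponin as 100% hemolysis and DMSO/TRIS as negative controls. Incubation was 1 h at 37 °C. After centrifugation, supernatant OD was read at 405 nm.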

Pseudomonas aeruginosa [4] = assay: Antimicrobial activity against ciprofloxacin-resistant Pseudomonas aeruginosa AM 85 grown under Mueller-Hinton medium by broth microdilution method; type: functional
In short: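 AM 85 is a clinical isolate with efflux-mediated ciprofloxacin resistance. Grown overnight at 35 °C in Tryptic Soy Broth, then streaked on Tryptic Soy Agar. CLSI broth microdilution in cation-adjusted Mueller–Hinton broth, pH 7.3. DMSO stock (40 °C warming, 10 min sonication) diluted two-fold, 0.0625–128. MIC is the highest dilution with clear wells.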

Pseudomonas aeruginosa [5] = assay: Antimicrobial activity against ciprofloxacin-sensitive Pseudomonas aeruginosa DSM 1117 grown under Mueller-Hinton medium by broth microdilution method; type: functional; in short: as §1
Pseudomonas aeruginosa [6] = assay: Antimicrobial activity against ciprofloxacin-sensitive Pseudomonas aeruginosa DSM 1117 grown under succinate minimum medium by broth microdilution method; type: functional; in short: as §1
Pseudomonas aeruginosa [7] = assay: Antimicrobial activity against ciprofloxacin-resistant Pseudomonas aeruginosa AM 85 grown under succinate minimum medium in presence of 1 uM FeCl3 by broth microdilution method; type: functional
In short: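 Clinical efflux-mediated ciprofloxacin-resistant isolate AM 85, grown overnight at 35 °C in Tryptic Soy Broth and isolated on Tryptic Soy Agar. CLSI broth microdilution in succinate minimum medium, pH 7.0, supplemented with FeCl3 for iron-enriched conditions. Compounds were dissolved in DMSO (40 °C, 10 min sonication) and serially diluted two-fold, 0.0625–128. MIC is the highest dilution with clear wells.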

[8] = Toxicity in human RBC assessed as induction of hemolysis at 384 ug/ml after 1 hr relative to saponin; type: cell-based, Erythrocyte; conditions: red blood cells (RBC), read-out: Activity; in short: as §2
[9] = Toxicity in human RBC assessed as induction of hemolysis after 1 hr relative to saponin; type: cell-based, Erythrocyte; conditions: red blood cells (RBC), read-out: Activity; in short: as §2
[10] = Induction of iron complexation in mixed H2O/DMSO solvent mixture (0.2 mole fraction of DMSO) at 1:3 mixture of […] at 25 degC at 3.0 <pH <4.1 by UV-visible spectrophotometry; type: physicochemical
In short: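 UV–visible spectra of 1:3 iron(III):ligand solutions were recorded across pH in H2O/DMSO at 0.2 DMSO mole fraction, 25 °C. pH was adjusted by automatic titrator addition of 0.1 M KOH prepared in the same solvent. The glass electrode was calibrated by titrating 0.1 M HCl with KOH in H2O/DMSO.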

SMILES	MIC (Pseudomonas aeruginosa [1]) [µg/mL]	MIC (Pseudomonas aeruginosa [2]) [µg/mL]	hemolysis at 1 h [3] [%]	MIC (Pseudomonas aeruginosa [4]) [µg/mL]	MIC (Pseudomonas aeruginosa [5]) [µg/mL]	MIC (Pseudomonas aeruginosa [6]) [µg/mL]	MIC (Pseudomonas aeruginosa [7]) [µg/mL]	hemolysis at 1 h, 384 ug/ml [8] [%]	hemolysis at 1 h [9] [%]	Activity [10]
COC(=O)CN1CCN(c2cc3c(cc2F)c(=O)c(C(=O)O)cn3C2CC2)CC1	16	> 128	< 10	> 128	8 (≈ 19.8 µM)	16 (≈ 39.7 µM)	> 128			
O=C(NCCCC(CCCNC(=O)c1cccc(O)c1O)(CCCNC(=O)c1cccc(O)c1O)C(=O)N1CCN(c2cc3c(cc2F)c(=O)c(C(=O)O)cn3C2CC2)CC1)c1cccc(O)c1O	> 128	> 128		> 128	> 128	> 128	> 128	40		
O=C(CCCN1CCN(c2cc3c(cc2F)c(=O)c(C(=O)O)cn3C2CC2)CC1)OCC(CCCNC(=O)c1cccc(O)c1O)(CCCNC(=O)c1cccc(O)c1O)CCCNC(=O)c1cccc(O)c1O	32	> 128		> 128	64 (≈ 62.4 µM)	64 (≈ 62.4 µM)	> 128		< 10	
O=C(O)c1cn(C2CC2)c2cc(N3CCN(C(=O)c4cccc(O)c4O)CC3)c(F)cc2c1=O	16	64 (≈ 137 µM)	< 10	> 128	> 128	32 (≈ 68.5 µM)	32			Active
O=C(CCN1CCN(c2cc3c(cc2F)c(=O)c(C(=O)O)cn3C2CC2)CC1)OCC(CCCNC(=O)c1cccc(O)c1O)(CCCNC(=O)c1cccc(O)c1O)CCCNC(=O)c1cccc(O)c1O	64	> 128		> 128	> 128	> 128	> 128		< 10	
O=C(CN1CCN(c2cc3c(cc2F)c(=O)c(C(=O)O)cn3C2CC2)CC1)OCC(CCCNC(=O)c1cccc(O)c1O)(CCCNC(=O)c1cccc(O)c1O)CCCNC(=O)c1cccc(O)c1O	4	> 128		> 128	8 (≈ 8.02 µM)	8 (≈ 8.02 µM)	> 128		< 10	
O=C(O)CN1CCN(c2cc3c(cc2F)c(=O)c(C(=O)O)cn3C2CC2)CC1	0.125	16 (≈ 41.1 µM)		16 (≈ 41.1 µM)	0.25 (≈ 0.642 µM)	0.125 (≈ 0.321 µM)	16	40		
O=C(O)c1cn(C2CC2)c2cc(N3CCNCC3)c(F)cc2c1=O [CIPROFLOXACIN]		16 (≈ 48.3 µM)		16 (≈ 48.3 µM)			32		< 10	
